The source of these data is ChEMBL document CHEMBL1135691, “Synthesis of novel N-1 (allyloxymethyl) analogues of 6-benzyl-1-(ethoxymethyl)-5-isopropyluracil (MKC-442, emivirine) with improved activity against HIV-1 and its mutants” (J Med Chem, 2002).

For data set [1], the system named is Human immunodeficiency virus 1. The data set can be described thus: Effective concentration required to achieve 50% inhibition of HIV-1 multiplication in MT-4-infected Y181C+K103N strain. Type of data set: functional. The following applies: read-out: ED50 (the source's name). Summed up: (§1)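 NNRTI-resistant HIV-1 strains infected MT-4 cells at 0.005 MOI. Cells were cultured with serial compound dilutions in RPMI 1640 with 10% heat-inactivated FCS and antibiotics for 6 days, alongside infected and uninfected no-compound controls. Viral expression was quantified indirectly by MTT assay. EC50 was interpolated from percent-inhibition versus concentration plots. Values are means of three separate experiments.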

The nature of data set [2]: Selective index (CD50 compared to ED50 against HIV-1 IIIB strain). Type of data set: functional. The procedure, abridged:
(§2)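 Ratio of CD50 to ED50. Both values come from 6-day MT-4 MTT assays: uninfected cultures for cytotoxicity, and cultures infected at MOI 0.005 with the named wild-type strain for antiviral effect. Each value was interpolated from inhibition–concentration plots and is the mean of three experiments.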

In data set [3] the test system is MT4. The data set can be described thus: (§3) Cytotoxic dose required to reduce the viability of normal uninfected MT-4 cells by 50%. Type of data set: functional, Homo sapiens. The following applies: read-out: CD50 (the source's name).
Data set [4] is described as follows: (§4) Selective index as the ratio of CD50 to that of ED50 against HIV-1 HxB2 strain. Type of data set: functional. The procedure, abridged:
as §2

Data set [5] has as its system Human immunodeficiency virus 1. The data set can be described thus: (§5) Effective concentration required to achieve 50% inhibition of HIV-1 multiplication in MT-4-infected Y181C strain. Type of data set: functional. Particulars: read-out: ED50 (the source's name). The procedure, abridged: as §1
Data set [6] has as its system Human immunodeficiency virus 1. As to the kind of experiment: Effective concentration required to achieve 50% inhibition of HIV-1 multiplication in MT-4-infected wild type cells. Type of data set: functional. Particulars: read-out: ED50 (the source's name). The procedure, abridged:
(§6)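 MT-4 cells infected with wild-type HIV-1 (IIIB, H9-propagated stock, or HxB2 clone) at MOI 0.005 and cultured 6 days in RPMI 1640 with 10% heat-inactivated FCS and compound dilutions. Infected and uninfected controls without compound run in parallel. Virus expression measured indirectly by MTT. EC50 interpolated from inhibition–concentration plots. Mean of three experiments.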

The subject of data set [7] is Human immunodeficiency virus 1. As to the kind of experiment: Inhibition of HIV-1 IIIB replication in MT-4-infected wild type cells. Type of data set: functional. Particulars: read-out: ED50 (the source's name). The procedure, abridged: as §6
For data set [8], the system named is Human immunodeficiency virus 1. As to the kind of experiment: Effective concentration required to achieve 50% inhibition of HIV-1 multiplication in MT-4-infected K103N strain. Type of data set: functional. Particulars: read-out: ED50 (the source's name). The procedure, abridged:
as §1

For data set [9], the system named is Human immunodeficiency virus 1. The data set is described as §5. Type of data set: functional. Particulars: read-out: ED50 (the source's name). Summed up: as §1
This is another data set of the same source.

The nature of data set [10]: Selective index as the ratio of CD50 to that of ED50 against HIV-1 IIIB strain. Summed up: as §2
Data set [11] is described as follows: as §4. Summed up: as §2
Data set [12] is described as follows: as §3. Type of data set: cell-based, MT4. The following applies: human, read-out: CD50 (the source's name).

SMILES strings stand for the structures. Values joined by “and” are separate entries in the source; they are usually repeats but may differ in a detail not shown here. Equal entries are not always repeated. Structures can show the parent of a compound that is named as a salt. Bounds are passed on as bounds.

As for `C=CCOCn1c(Cc2ccccc2)c(C(C)C)c(=O)[nH]c1=O`, the EC50 is > 100000 nM in [1]; 100000 nM in data set [5]; 3 nM in [6]; 4 nM in data set [7]; 900 nM in data set [8]; 3300 nM in data set [9]. For the same compound, the SI in data set [2] is > 25000; in data set [4] it was > 33300. In addition, the CC50 in data set [3] (Homo sapiens, MT4) was > 100000 nM.

`CCc1c(Cc2cccc3ccccc23)n(COCC=C(C)C)c(=O)[nH]c1=O`: the SI in data set [2] was > 333. For the same compound, the CC50 in [3] (Homo sapiens, MT4) is > 100000 nM. The EC50 in [7] was 300 nM.

On to `C=C(C)COCn1c(Cc2cc(C)cc(C)c2)c(C(C)C)c(=O)[nH]c1=O`, for which the EC50 in [1] was found to be 26000 nM; in data set [5], 15000 nM; in data set [7] it was 0.15 nM. The SI in data set [2] was > 667000. Besides, in [3] (Homo sapiens, MT4), the CC50 is > 100000 nM.

For the compound `C=CCOCn1c(Cc2cccc3ccccc23)c(CC)c(=O)[nH]c1=O`, the SI in [2] came to 32. Also, the CC50 in [3] (Homo sapiens, MT4) came to 32000 nM. Moreover, the EC50 in data set [7] was 1000 nM.

Consider `C=C(C)COCn1c(Cc2cc(C)cc(C)c2)c(CC)c(=O)[nH]c1=O`, for which the EC50 in [1] stood at 28000 nM; in [5], 360 nM; in data set [6] it was 8 nM; in [7], 2.5 nM; in [8], 2200 nM; in [9], 4000 nM. Also, the SI in data set [2] was > 40000; in data set [4] it was > 12500. In addition, the CC50 in data set [3] (Homo sapiens, MT4) is > 100000 nM.

For `CC(C)=CCOCn1c(Cc2cc(C)cc(C)c2)c(C(C)C)c(=O)[nH]c1=O`, the EC50 amounted to 28000 nM in data set [1], 19000 nM in data set [5] and 0.2 nM in data set [7]. The SI in data set [2] was > 500000. Further, the CC50 in data set [3] (Homo sapiens, MT4) was > 100000 nM.

For the compound `CC(C)Nc1cccnc1N1CCN(C(=O)c2cc3cc(NS(C)(=O)=O)ccc3[nH]2)CC1` [DELAVIRDINE MESYLATE], the EC50 in data set [1] is > 100000 nM; in [5], > 100000 nM; in data set [6], 190 nM; in [7] it was 60 nM; in [8], 3000 nM; in [9], 4500 nM. Moreover, the SI was 700 in data set [2] and > 221 in [4]. In addition, the CC50 in data set [3] (Homo sapiens, MT4) is 42000 nM; in [3] it was > 42000 nM.

With `Cc1ccnc2c1NC(=O)c1cccnc1N2C1CC1` [NEVIRAPINE], the EC50 was > 100000 nM in data set [1]; > 100000 nM in data set [5]; 570 nM in [6]; 380 nM in data set [7]; 4300 nM in [8]; 22000 nM in [9]. Further, the SI was > 263 in [2] and > 175 in data set [4]. Also, in [3] (Homo sapiens, MT4), the CC50 was > 100000 nM.

Regarding `C=CCOCn1c(Cc2cc(C)cc(C)c2)c(C(C)C)c(=O)[nH]c1=O`, the EC50 in data set [1] was > 100000 nM; in data set [5], > 100000 nM; in [7] it was 0.2 nM. The SI in data set [2] came out at 150000. In data set [3] (Homo sapiens, MT4), the CC50 came out at 30000 nM.

As for `CCc1c(Cc2cc(C)cc(C)c2)n(COCC=C(C)C)c(=O)[nH]c1=O`, the EC50 was > 100000 nM in data set [1]; 340 nM in data set [5]; 0.02 nM in data set [6]; 0.3 nM in data set [7]; 90 nM in data set [8]; 450 nM in [9]. For the same compound, the SI in [2] came to 120000; in data set [4] it was 3.03e+06. The CC50 in [3] (Homo sapiens, MT4) came out at 36000 nM; in data set [3], 61000 nM.

As for `C=C(C)COCn1c(Cc2cccc3ccccc23)c(CC)c(=O)[nH]c1=O`, in data set [2], the SI is 35. The CC50 in data set [3] (Homo sapiens, MT4) turned out to be 35000 nM. Also, the EC50 in data set [7] is 1000 nM.

Regarding `O=C1Nc2ccc(Cl)cc2[C@@](C#CC2CC2)(C(F)(F)F)O1` [EFAVIRENZ], the EC50 in [1] turned out to be 2700 nM; in [6], 40 nM; in data set [7], 10 nM; in [8] it was 350 nM; in [9] it was 40 nM. Also, the CC50 in data set [3] (Homo sapiens, MT4) was > 100000 nM.

As for `C#CCOCn1c(Cc2ccccc2)c(C(C)C)c(=O)[nH]c1=O`, the values for the EC50 in [1], in [5] and in data set [7] were > 100000 nM, > 100000 nM and 7 nM, respectively. The SI in data set [2] is > 14300. Moreover, the CC50 in data set [3] (Homo sapiens, MT4) is > 100000 nM.

`C=C(C)COCn1c(Cc2ccccc2)c(C(C)C)c(=O)[nH]c1=O`: the EC50 is > 100000 nM in [1]; > 100000 nM in data set [5]; 50 nM in data set [6]; 280 nM in data set [7]; > 100000 nM in data set [8]; > 100000 nM in data set [9]. Also, in [3], the CC50 was 40000 nM and > 100000 nM. For the same compound, the SI in data set [10] is 142; in data set [11], > 2000.

Take `C#CCOCn1c(Cc2cc(C)cc(C)c2)c(CC)c(=O)[nH]c1=O`: the EC50 in [1] was 3000 nM; in [5] it was > 100000 nM; in data set [7] it was 3 nM. Also, in [2], the SI is > 33300. For the same compound, the CC50 in data set [3] (Homo sapiens, MT4) was > 100000 nM.

In the case of `C=CCOCn1c(Cc2cc(C)cc(C)c2)c(CC)c(=O)[nH]c1=O`, the EC50 was 10000 nM in data set [1]; 320 nM in [5]; 0.02 nM in [6]; 4 nM in data set [7]; 20 nM in [8]; 70 nM in data set [9]. For the same compound, the SI was 25000 in data set [2] and > 5e+06 in [4]. In addition, the CC50 in [3] (Homo sapiens, MT4) was 100000 nM; in data set [3], > 100000 nM.

As to `CC(C)=CCOCn1c(Cc2ccccc2)c(C(C)C)c(=O)[nH]c1=O`, the EC50 in data set [1] is > 100000 nM; in [5], > 100000 nM; in data set [6], 30 nM; in [7], 30 nM; in data set [8], 3800 nM; in data set [9], > 100000 nM. In addition, the figures for the SI in data set [2] and in [4] were 1070 and 1120, respectively. Besides, the CC50 is 34000 nM in data set [3] (Homo sapiens, MT4) and 32000 nM in [12].
